Measurements as given in ChEMBL document CHEMBL1129444, “Peptidomimetic inhibitors of herpes simplex virus ribonucleotide reductase with improved in vivo antiviral activity” (J Med Chem, 1996).
pEC50, pIC50: −log10 of the molar value. *1 amine or outer side, *2 acyl side, *3 side chain or, on linkers, in order; H or OH if unused. Where a SMILES comes first, the peptide text is derived from it. [ ]: non-standard residue; d: D form. The star is where a group is joined. Asp(3,3-(CH2)4) = N[C@H](C(=O)O)C1(C(=O)O)CCCC1; Dibenzylacetyl = O=C(C(Cc1ccccc1)Cc1ccccc1)*; Leu(γ-Me)ol = CC(C)(C)C[C@@H](CO)N*; tBuAla = CC(C)(C)C[C@H](N)C(=O)O; Tle = CC(C)(C)[C@H](N)C(=O)O; NMeV = CN[C@H](C(=O)O)C(C)C; X1 = CC[C@@H](N*)C(C)(C)C; NH(3-pentyl) = CCC(CC)N*; Pyrrolidide = C1CCN(*)C1; NHcHex = C1CCC(N*)CC1; CO = O=C([*:1])[*:2]; X2 = CCCC(CCC)N*; NHiPr = CC(C)N*

What was measured:
[1] = target: Ribonucleotide reductase large subunit R1 (Herpes simplex virus); experiment: Inhibitory effect was evaluated on Herpes simplex virus (HSV) ribonucleotide reductase (RR) enzyme.
BHK-21 [2] = experiment: Effective concentration was evaluated against HSV-2 by using serum starved baby hamster kidney cells in a colorimetric viral yield assay.; format: functional, cell-based; settings: Mesocricetus auratus
Summary of the method: (§1)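 Viral yield in serum-starved BHK cells, read colorimetrically. EC50 reported as mean of at least three separate determinations with standard deviation. Cytotoxicity measured in parallel by MTT (tetrazolium) metabolic assay to give CC50.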

BHK-21 [3] = experiment: Effective concentration was evaluated against HSV-1 by using serum starved baby hamster kidney cells in a colorimetric viral yield assay.; format: functional, cell-based; settings: Mesocricetus auratus
Summary of the method: as §1

Compound	pIC50 [1]	pEC50 (BHK-21 [2])	pEC50 (BHK-21 [3])
CC(C)C[C@H](NC(=O)[C@H](CC(=O)O)NC(=O)[C@H](CC(=O)N1CCCC1)NC(=O)[C@@H](NC(=O)NC1[C@@H](C)CCC[C@@H]1C)C(C)C)C(=O)O.CC(C)C[C@H](NC(=O)[C@H](CC(=O)O)NC(=O)[C@H](CC(=O)N1CCCC1)NC(=O)[C@@H](NC(=O)NC1[C@H](C)CCC[C@H]1C)C(C)C)C(=O)O	7.70		
CCC(CC)NC(=O)N[C@H](C(=O)N[C@@H](CC(=O)N1CCCC1)C(=O)N[C@@H](CC(=O)O)C(=O)NCCC(C)(C)C)C(C)(C)C	7.00		
CC[C@@H](NC(=O)[C@@H](NC(=O)[C@@H](CC(=O)[C@@H](NC(=O)N[C@@H]1[C@H](C)CCC[C@@H]1C)C(C)(C)C)CC(=O)N1CCCC1)C1(C(=O)O)CCCC1)C(C)(C)C		4.10	4.30
CCC(CC)NC(=O)N[C@H](C(=O)N[C@@H](CC(=O)N1CCCC1)C(=O)N[C@@H](CC(=O)O)C(=O)NCC(C)(C)C)C(C)(C)C	7.40		
C[C@@H]1CCC[C@H](C)[C@@H]1NC(=O)N[C@H](C(=O)C[C@@H](CC(=O)C(C)(C)C)C(=O)N[C@H](C(=O)NCC(C)(C)C)C1(C(=O)O)CCCC1)C(C)(C)C		4.59	4.77
CC[C@@H](NC(=O)[C@@H](NC(=O)[C@H](CC(=O)N1CCCC1)NC(=O)[C@@H](NC(=O)N[C@@H]1[C@H](C)CCC[C@@H]1C)C(C)(C)C)C1(C(=O)O)CCCC1)C(C)(C)C		4.40	4.55
CCCC(CCC)NC(=O)N[C@H](C(=O)C[C@@H](CC(=O)C(C)(C)C)C(=O)N[C@H](C(=O)N[C@H](CC)C(C)(C)C)C1(C(=O)O)CCCC1)C(C)(C)C		5.30	5.22
CCC(CC)NC(=O)N[C@H](C(=O)C[C@@H](CC(=O)C(C)(C)C)C(=O)N[C@@H](CC(=O)O)C(=O)N[C@@H](CC(C)C)C(=O)O)C(C)(C)C	8.30		
CC[C@@H](NC(=O)[C@@H](NC(=O)[C@H](CC(=O)C(C)(C)C)NC(=O)[C@@H](NC(=O)N[C@@H]1[C@H](C)CCC[C@@H]1C)C(C)(C)C)C1(C(=O)O)CCCC1)C(C)(C)C		4.89	4.89
CC[C@@H](NC(=O)[C@@H](NC(=O)[C@@H](CC(=O)[C@@H](NC(=O)N[C@@H]1[C@H](C)CCC[C@@H]1C)C(C)(C)C)CC(=O)C(C)(C)C)C1(C(=O)O)CCCC1)C(C)(C)C		5.15	5.22
C[C@@H]1CCC[C@H](C)[C@@H]1NC(=O)N[C@H](C(=O)C[C@@H](CC(=O)C(C)(C)C)C(=O)N[C@H](C(=O)N[C@H](CO)CC(C)(C)C)C1(C(=O)O)CCCC1)C(C)(C)C		4.59	4.59
CC[C@@H](NC(=O)[C@@H](NC(=O)[C@@H](CC(=O)[C@@H](NC(=O)[C@H](C(C)C)N(C)C(=O)C(Cc1ccccc1)Cc1ccccc1)C(C)(C)C)CC(=O)C(C)(C)C)C1(C(=O)O)CCCC1)C(C)(C)C		5.80	5.89
CC[C@@H](NC(=O)[C@@H](NC(=O)[C@H](CC(=O)N1CCCC1)NC(=O)[C@@H](NC(=O)[C@H](C(C)C)N(C)C(=O)C(Cc1ccccc1)Cc1ccccc1)C(C)(C)C)C1(C(=O)O)CCCC1)C(C)(C)C (Dibenzylacetyl-[NMeV][Tle]D(Pyrrolidide)[Asp(3,3-(CH2)4)]-X1)		5.74	6.10
CC(C)[C@@H](C(=O)N[C@H](C(=O)N[C@@H](CC(=O)N1CCCC1)C(=O)N[C@H](C(=O)N[C@H](CO)CC(C)(C)C)C1(C(=O)O)CCCC1)C(C)(C)C)N(C)C(=O)C(Cc1ccccc1)Cc1ccccc1 (Dibenzylacetyl-[NMeV][Tle]D(Pyrrolidide)[Asp(3,3-(CH2)4)]-{Leu(γ-Me)ol})		5.38	5.51
CC(C)C[C@H](NC(=O)[C@H](CC(=O)O)NC(=O)[C@H](CC(=O)N1CCCC1)NC(=O)[C@@H](NC(=O)NC1[C@H](C)CCC[C@@H]1C)C(C)C)C(=O)O (stereo in doubt; 7)	7.26		
CC(C)C[C@H](NC(=O)[C@H](CC(=O)O)NC(=O)[C@H](CC(=O)N1CCCC1)NC(=O)[C@@H](NC(=O)NC1[C@H](C)CCC[C@@H]1C)C(C)C)C(=O)O (stereo in doubt; 9)	8.70		
CC(C)C[C@H](NC(=O)[C@H](CC(=O)O)NC(=O)[C@H](CC(=O)N1CCCC1)NC(=O)[C@@H](NC(=O)NC1CCCCC1)C(C)C)C(=O)O ({NHcHex-CO}-VD(Pyrrolidide)DL-OH)	6.30		
CC(C)C[C@H](NC(=O)[C@H](CC(=O)O)NC(=O)[C@H](CC(=O)N1CCCC1)NC(=O)[C@@H](NC(=O)NC(C)C)C(C)C)C(=O)O ({NHiPr-CO}-VD(Pyrrolidide)DL-OH)	6.36		
CCCC(CCC)NC(=O)N[C@H](C(=O)N[C@@H](CC(=O)N1CCCC1)C(=O)N[C@@H](CC(=O)O)C(=O)N[C@@H](CC(C)C)C(=O)O)C(C)C ({X2-CO}-VD(Pyrrolidide)DL-OH)	8.15		
Nc1nc2c(ncn2COCCO)c(=O)[nH]1 [ACYCLOVIR]		5.70	5.70

Now from value to molecule, other results behind:

pIC50 [1]	Compound	pEC50 (BHK-21 [2])	pEC50 (BHK-21 [3])
7.57	CCC(CC)NC(=O)N[C@H](C(=O)N[C@@H](CC(=O)N1CCCC1)C(=O)N[C@@H](CC(=O)O)C(=O)N[C@H](C)C(C)(C)C)C(C)(C)C		
5.72	CCC(CC)NC(=O)N[C@H](C(=O)N[C@@H](CC(=O)N1CCCC1)C(=O)N[C@@H](CC(=O)O)C(=O)NCC(C)C)C(C)(C)C		
8.52	CCC(CC)NC(=O)N[C@H](C(=O)N[C@@H](CC(=O)C(C)(C)C)C(=O)N[C@@H](CC(=O)O)C(=O)N[C@@H](CC(C)C)C(=O)O)C(C)(C)C		
8.15	CCC(CC)NC(=O)N[C@H](C(=O)C[C@@H](CC(=O)N1CCCC1)C(=O)N[C@@H](CC(=O)O)C(=O)N[C@@H](CC(C)C)C(=O)O)C(C)(C)C		
5.57	CCC(CC)NC(=O)N[C@H](C(=O)N[C@@H](CC(=O)N1CCCC1)C(=O)N[C@@H](CC(=O)O)C(=O)N[C@@H](C)C(C)(C)C)C(C)(C)C		
8.22	CCC(CC)NC(=O)N[C@H](C(=O)N[C@@H](CC(=O)N1CCCC1)C(=O)N[C@@H](CC(=O)O)C(=O)N[C@H](CO)CC(C)(C)C)C(C)(C)C		
6.46	CCC(CC)NC(=O)N[C@H](C(=O)N[C@@H](CC(=O)N1CCCC1)C(=O)N[C@@H](CC(=O)O)C(=O)NCCC(C)C)C(C)(C)C		
5.70	CCC(CC)NC(=O)N[C@H](C(=O)N[C@@H](CC(=O)N1CCCC1)C(=O)N[C@@H](CC(=O)O)C(=O)N[C@@H](CC)C(C)(C)C)C(C)(C)C		
7.74	CCC(CC)NC(=O)N[C@H](C(=O)N[C@@H](CC(=O)N1CCCC1)C(=O)N[C@@H](CC(=O)O)C(=O)N[C@H](CC)C(C)(C)C)C(C)(C)C		
7.82	CCC(CC)NC(=O)N[C@H](C(=O)N[C@@H](CC(=O)N1CCCC1)C(=O)N[C@@H](CC(=O)O)C(=O)N[C@@H](CC(C)C)C(=O)O)C(C)C ({NH(3-pentyl)-CO}-VD(Pyrrolidide)DL-OH)		
8.52	CCC(CC)NC(=O)N[C@H](C(=O)N[C@@H](CC(=O)N1CCCC1)C(=O)N[C@@H](CC(=O)O)C(=O)N[C@@H](CC(C)C)C(=O)O)C(C)(C)C ({NH(3-pentyl)-CO}-[Tle]D(Pyrrolidide)DL-OH)		
9.22	CCC(CC)NC(=O)N[C@H](C(=O)N[C@@H](CC(=O)N1CCCC1)C(=O)N[C@@H](CC(=O)O)C(=O)N[C@@H](CC(C)(C)C)C(=O)O)C(C)(C)C ({NH(3-pentyl)-CO}-[Tle]D(Pyrrolidide)D[tBuAla]-OH)		
